Calls of active or inactive are those of the source. No cut-off for these calls is given here.
How the values were obtained:
[1] = test system: LNCaP; assay: Inhibition of Akt phosphorylation in human LNCAP cells at 0.1 to 30 uM after 30 mins by Western blot analysis; type: cell-based
Summary of the method: (§1)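 Western blot: cells homogenized and spun at 10,000 g for 15 min. Supernatant kept as cytoplasmic fraction; nuclear proteins extracted with a kit. Denatured proteins run on gels, transferred to PVDF, probed with specific antibodies, and detected by enhanced chemiluminescence.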

[2] = test system: LNCaP; assay: Downregulation of survivin expression in human LNCAP cells at 0.1 to 30 uM after 24 hrs by Western blot analysis; type: functional, cell-based; summary of the method: as §1
[3] = test system: LNCaP; assay: Induction of apoptosis in human LNCAP cells assessed as increase in caspase3 activation at >10 uM after 1 to 2 days; type: functional, cell-based
Summary of the method: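 LNCaP cells seeded at 1 10^4 per well, cultured 24 h, then treated 1 or 2 days. Caspase-3 activity read with a commercial caspase-3 kit in triplicate. Significance by Student's t-test, P < 0.05.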

[4] = Cytotoxicity against human RWPE1 cells assessed as cell viability at 10 uM after 3 days by CCK8 method; type: cell-based, RWPE-1; settings: read-out: Activity
Summary of the method: (§2)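 Normal prostate RWPE-1 cells kept in keratinocyte serum-free medium with 0.05 mg/ml bovine pituitary extract and 5 ng/ml recombinant human EGF. Cells seeded at 1 10^4 per well, cultured 24 h, then treated 1–3 days. Viability measured by CCK-8 in triplicate.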

[5] = test system: LNCaP; assay: Cytotoxicity against human LNCAP cells assessed as cell viability at 10 uM by CCK8 method; type: functional, cell-based; settings: TDE = time-dependent effect
[6] = Cytotoxicity against human RWPE1 cells assessed as cell viability after 1 to 3 days by CCK8 method; type: cell-based; settings: rwpe-1; summary of the method: as §2
[7] = test system: LNCaP; assay: Cytotoxicity against human LNCAP cells assessed as cell viability after 4 days by CCK8 method; type: functional, cell-based; settings: 96 h
Summary of the method: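 LNCaP cells grown in RPMI1640 with 10% FBS plus penicillin/streptomycin at 37 °C, 5% CO2. Cells seeded at 3 10^3 per well, cultured 24 h, then exposed to compound for 4 days. Viability read by CCK-8 absorbance, in triplicate.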

[8] = test system: LNCaP; assay: Cytotoxicity against human LNCAP cells assessed as cell viability at 1 to 10 uM after 1 day by luciferase assay; type: cell-based; settings: 24 h, in the assay text read “by CCK-8 assay” for “by luciferase assay”
Summary of the method: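 LNCaP cells lentivirally transduced with an AR luciferase reporter and selected with 30 µg/ml puromycin. Cells at 4 10^4 per well, kept 1 day in 10% stripped FBS, then treated 1 day in 0.1% stripped FBS with or without 0.1 µM DHT. Luciferase measured for AR activation and CCK-8 for viability; Student's t-test.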

[9] = test system: LNCaP; assay: Induction of apoptosis in human LNCAP cells at 30 uM after 72 hrs by AnnexinV staining based fluorescent microscopy; type: functional, cell-based
Summary of the method: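 LNCaP cells (5 10^4) plated on coverslips coated with 1% gelatin and treated 72 h. Annexin V kit staining, fixation in 2% formaldehyde, nuclei counterstained with 10 µg/ml DAPI. Annexin V-positive cells counted by fluorescence microscopy.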

[10] = test system: LNCaP; assay: Antiapoptotic activity against human LNCAP cells assessed as cell survival at 10 uM after 1 day by CCK8 method; type: functional; settings: 24 h, read-out: Activity
[11] = test system: LNCaP; assay: Downregulation of CK2alpha expression in human LNCAP cells assessed as reduction of cytosolic protein level at 10 uM after 12 to 24 hrs by Western blot analysis; type: functional, cell-based; summary of the method: as §1
[12] = test system: LNCaP; assay: Downregulation of CK2alpha expression in human LNCAP cells assessed as reduction of nuclear protein level at 10 uM after 12 to 24 hrs by Western blot analysis; type: functional, cell-based; summary of the method: as §1

| Structure (SMILES) | inhibition [1] | Activity [2] | Activity [3] | viability at 72 h, 10 µM [4] | Activity [5] | Activity [6] | IC50 [7] | Activity [8] | Activity [9] | viability at 10 µM [10] | Activity [11] | Activity [12] |
| --- | --- | --- | --- | --- | --- | --- | --- | --- | --- | --- | --- | --- |
| O=c1cc(N2CCOCC2)oc2c(-c3ccccc3)cccc12 | Active | Active |  |  |  |  |  |  |  |  |  |  |
| O=C(O)c1ccc2c(c1)nc(Nc1cccc(Cl)c1)c1ccncc12 [SILMITASERTIB] |  |  | Active | 94% | tde | Non-toxic | 4.59 µM | Non-toxic | Active | 72% | Active | Active |

From ChEMBL document CHEMBL2146399, “Anti-androgen receptor activity of apoptotic CK2 inhibitor CX4945 in human prostate cancer LNCap cells” (Bioorg Med Chem Lett, 2012)
